Pf gametocyte: P. falciparum stage V gametocyte viability inhibition | hit rate 0.065% among 150,000 | P. falciparum stage V gametocytes, ATP luminescence, 24 h | inhibition, % at 10.9 µM;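 active = inhibition above the mean plus 3 SD of compounds within the control limits, set per campaign, cut at about 38% in these data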;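 note: 0% = DMSO wells and 100% = medium only without gametocytes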
Lipid droplet: modulators of hepatic lipid droplet formation. AML12 mouse hepatocytes, oleate lipid droplets, BODIPY imaging. inhibition, % at 6.5 µM. hit rate 0.4% among 240,000;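 active = lipid droplet intensity inhibited by at least 50%, with more than 500 cells counted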
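material = mouse AML12 hepatocyte cell line, fixed after treatment | also added = 100 µM oleic acid challenge | doses = compound at 6.5 µM only | schedule = overnight exposure | technique = Image-based BODIPY and DAPI two-channel analysis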
Arbovirus inh: antivirals against arbovirus infection. arbovirus infection cell-based antiviral screen. inhibition, % at 10 µM. hit rate 0.37% among 200,000; in the data active = inhibition above about 30%
zVAD death inh: L929 zVAD cell death inhibition. L929 zVAD necroptosis rescue, ATP luminescence, 24 h; with zVAD 60 µM. hit rate 0.38% among 220,000. viability rescue, % at 10 µM;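 active = activation, scaled between plate controls, above about 75%, limit read from the data; inactive = activation under that limit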;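 note: 0% = zVAD with DMSO and 100% = DMSO alone without zVAD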
TNF death inh: inhibitors of TNF-alpha induced necroptosis in Jurkat FADD-/- cells; activation (protection from cell death), % at 10 µM; hit rate 0.068% among 220,000; Jurkat FADD-/- TNF necroptosis rescue, ATP luminescence, 24 h; 0 = TNF only, 100 = no-TNF cells;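 active = activation, meaning protection from cell death, of at least 50% relative to plate controls; inactive = activation below 50%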;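 note: necroptosis triggered by 40 ng/mL TNF-alpha added together with compound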
Lipid drop inh: confirmation of inhibitors of hepatic lipid droplet formation. shares compounds with Lipid droplet. AML12 mouse hepatocytes, BODIPY lipid droplet imaging; droplets induced with 100 µM oleic acid. inhibition, % at 5.2 µM. hit rate 65% among 870. AID 463183;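 active = inhibition of lipid droplet metric at least 50%, with more than 300 cells in each of four replicates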;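 note: plate controls were DMSO with oleic acid for no effect and 5 µM Triacsin-C for full effect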
AML12 cytotox: toxic to AML12 mouse hepatocytes in counter-screen | hit rate 3% among 870 | DAPI nuclear morphology cytotoxicity imaging; hits give high values; cells fed 100 µM oleate overnight | z-score at 5 µM | AID 463200 | shares compounds with Lipid droplet; in the data active = z-score above about 6.3;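 note: compound exposure lasted overnight at 37 °C before fixation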
AML12 tox conf: confirmation of cytotoxicity in AML12 mouse hepatocytes. 530 tested, under 10 active. cytotoxicity, % at 50 µM. AID 463219. shares compounds with Lipid droplet. AML12 mouse hepatocyte viability, ATP luminescence; cells loaded with 100 µM oleic acid;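 active = cytotoxicity above 50% in each of four replicates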;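 note: compound exposure lasted overnight at 37 °C before the ATP read; 0% = DMSO-treated cells and 100% = wells with no cells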
* = called active by the depositor; / = no result given. Sampled rows, rich in hits. Any-hit rate of the full collection: about 0.91%.

SMILES	Pf gametocyte	Lipid droplet	Arbovirus inh	zVAD death inh	TNF death inh	Lipid drop inh	AML12 cytotox	AML12 tox conf
CCOc1ccc(CCNC(=O)c2cc(C)nc3ccccc23)cc1OCC	/	62.2*	/	/	/	70.8*	0.0409	17.1
CCOc1c(CNc2nnnn2C)cccc1OC	10.5	0.4	2.3	0.6	4.2	/	/	/
Cc1ccc(C)c(OCCC(=O)NCCc2ccc(Cl)cc2)c1	/	-3.0	/	/	/	/	/	/
COC(=O)c1ccc(CO/N=C/c2ccc(OC)cc2OC)cc1	/	9.0	/	/	/	/	/	/
CCOc1ccc(CCNC(=O)CN2C(=O)c3cccnc3Oc3ccc(C)cc32)cc1OCC	/	91.6*	/	/	/	110.0*	-0.37	10.0
N/C(=N\OC(=O)CN1C(=O)c2ccccc2C1=O)c1ccc(Br)cc1	/	-0.3	-3.3	3.1	0.9	/	/	/
CCOc1ccc(CCNC(=O)CCNC(=O)c2ccccc2Cl)cc1OCC	/	67.7*	/	/	/	88.0*	0.706	12.8
CCOc1cc(/C=C2\N=C(SC(C)C(N)=O)N(c3ccc(OC(F)F)cc3)C2=O)ccc1O (configuration not stated)	/	-1.8	/	/	/	/	/	/
Cc1cc(C)cc(NC(=O)Nc2cccnc2)c1	/	-51.0	/	/	/	/	/	/
Cc1c(Cl)cccc1N(CC(=O)NC(C)c1ccccc1)S(C)(=O)=O (configuration not stated)	/	58.4*	/	/	/	46.7	-0.752	/
CCOc1ccc(CCNC(=O)CCOc2cc(C)ccc2C)cc1OCC	/	97.5*	/	/	/	111.2*	-0.471	14.9
Cc1ccc(/C=C/C(=O)NC2CCS(=O)(=O)C2)cc1 (configuration not stated)	-2.0	8.7	6.8	0.4	1.6	/	/	/
CCOc1ccc(CCNC(=O)CCC(=O)N2CCOc3ccc(C)cc32)cc1OCC	/	79.8*	/	/	/	111.9*	-1.1	16.1
COc1ccc(Cl)cc1NC(=O)CN(C)C(=O)Cc1ccc2c(c1)CCC2	/	52.0*	/	/	/	84.6*	0.128	19.0
O=C(N/N=C/c1cn(-c2ccccc2)nc1-c1cc2ccccc2o1)c1ccccc1Br	11.3	102.4*	-25.7	1.9	5.8	105.3*	1.14	14.8
COc1ccc(C)cc1S(=O)(=O)N(CC(=O)Nc1cc([N+](=O)[O-])ccc1C)c1ccc(C)c(C)c1	19.5	50.7*	13.7	-1.1	1.2	56.5	-0.351	14.2
COC(=O)C1=NNC2(c3ccc(C)cc3)C(=O)N(c3ccc(C)cc3)C(=O)C12 (configuration not stated)	11.8	20.8	-1.4	2.9	2.3	/	/	/
CC(C)n1cnc2cc(NC(=O)c3ccco3)ccc21	/	-11.3	/	/	/	/	/	/
COc1cccc(-c2cc(C(=O)Nc3ccc([N+](=O)[O-])cn3)c3ccccc3n2)c1	/	57.2*	7.4	13.7	2.1	74.6*	-0.595	11.7
CCCCc1ccc(NC(=O)CSc2nc3ncccc3[nH]2)cc1	/	51.9*	/	/	/	91.5*	-0.43	29.5
CCOc1cc2c(cc1OCC)C(c1ccc(OC)cc1)N(c1ccccc1)C(=O)C2 (configuration not stated)	14.9	50.9*	9.3	-1.0	3.8	60.1*	-1.05	1.7
CC1CN=C(N(C(=S)Nc2ccccc2)c2cccc(C(F)(F)F)c2)S1 (configuration not stated)	15.9	-3.2	/	0.9	0.2	/	/	/
O=C(Nc1ccc([N+](=O)[O-])cn1)c1cc(-c2cccc(Br)c2)nc2ccccc12	21.3	63.6*	-9.6	0.1	6.3	64.2*	-0.171	10.1
CCOc1cccc(C(=O)Nc2ccccc2C(=O)N2CCOCC2)c1	/	-0.5	/	/	/	/	/	/
O=C(COc1ccccc1)Nc1ccc2c(c1)Cc1cc(NC(=O)COc3ccccc3)ccc1-2	/	3.9	-18.2	1.1	2.0	/	/	/
Cc1c(Cl)ccc2sc(NC(=O)C3CC3)nc12	/	24.2	/	/	/	/	/	/
Cc1ccccc1-n1ncc(C(C)NC(=O)c2ccco2)c1C (configuration not stated)	/	-3.3	-0.2	0.5	0.3	/	/	/
CC(C)c1cc(C(=O)N2CCCC(CCC(=O)NCc3ccccc3F)C2)n(C)n1 (configuration not stated)	4.3	51.3*	6.0	-0.5	-0.1	-13.6	0.478	/
CC(C)c1ccc(N=Cc2c(O)c3ccccc3oc2=O)cc1	/	6.6	/	/	/	/	/	/

High-throughput results as filed in PubChem.
